Data as given in ChEMBL document CHEMBL3232903, “New pyrazolobenzothiazine derivatives as hepatitis C virus NS5B polymerase palm site I inhibitors” (J Med Chem, 2014).
pEC50, pIC50: −log10 of the molar value.

What was measured:
[1] = target: RNA-directed RNA polymerase (Hepacivirus hominis, UniProt O39930, M423T); assay: Inhibition of RNA-dependent RNA polymerase activity of HCV genotype 1b HC-J4 recombinant N-terminal histidine tagged C-terminal 21 aminoacids truncated NS5B polymerase M423T mutant at thumb site 2 after 1 hr by standard primer dependent elongation assay; design: species or system Hepatitis C virus isolate HC-J4
Sequence of RNA-directed RNA polymerase (Hepacivirus hominis, UniProt O39930, M423T) (O39930 entry or part of it M423T): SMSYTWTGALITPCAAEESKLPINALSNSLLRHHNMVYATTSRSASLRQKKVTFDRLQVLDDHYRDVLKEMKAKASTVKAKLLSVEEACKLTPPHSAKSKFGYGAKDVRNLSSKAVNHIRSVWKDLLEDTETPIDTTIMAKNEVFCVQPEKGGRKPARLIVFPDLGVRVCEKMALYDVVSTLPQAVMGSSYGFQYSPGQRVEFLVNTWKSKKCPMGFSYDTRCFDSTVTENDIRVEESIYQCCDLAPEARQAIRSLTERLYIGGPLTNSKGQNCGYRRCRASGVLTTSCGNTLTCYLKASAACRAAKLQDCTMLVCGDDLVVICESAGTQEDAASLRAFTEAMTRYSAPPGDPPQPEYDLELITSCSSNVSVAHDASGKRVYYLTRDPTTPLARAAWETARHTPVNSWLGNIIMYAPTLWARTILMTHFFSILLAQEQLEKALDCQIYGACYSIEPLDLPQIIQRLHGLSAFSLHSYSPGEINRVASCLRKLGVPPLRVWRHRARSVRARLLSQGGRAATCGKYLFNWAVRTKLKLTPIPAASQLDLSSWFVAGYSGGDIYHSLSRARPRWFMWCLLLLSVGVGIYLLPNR
Method in brief: (§1)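 Recombinant NS5BCΔ21 genotype 1b mutants, M414T, M423T and P495L, each run in a primer-dependent elongation assay as for wild-type enzyme. IC50 is the mean ± SD of two independent experiments in duplicate.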

[2] = test system: Hepatitis C virus isolate HC-J4; assay: Inhibition of RNA-dependent RNA polymerase activity of HCV genotype 1b HC-J4 recombinant N-terminal histidine tagged C-terminal 21 aminoacids truncated NS5B polymerase at 50 uM after 1 hr by standard primer dependent elongation assay
Method in brief: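 Recombinant NS5BCΔ21 genotype 1b in a primer-dependent elongation assay. […] IC50 is the concentration halving enzyme activity in vitro; mean ± SD of two independent experiments in duplicate.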

[3] = Induction of steatosis in human Huh-9-13 cells assessed as increase in size of lipid droplets at 90 uM by LipidTOX red staining; assay type: cell-based
Method in brief: (§2)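 Huh-9-13 cells seeded at 25.000 cells/dish in complete DMEM without G418 at 37 °C, 5% CO2. Next day, compound (90 μM) or DMSO added for 3 days. Then stained 30 min with monodansylcadaverine (50 μM; ex 340/em 530 nm), LipidTOX Red (1/1000; ex 577/em 609 nm) or Nile Red (2 μg/mL; yellow-gold at ex 552/em 636 nm). Imaged by confocal microscopy.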

[4] = Apparent permeability of the compound after 22 hrs by PAMPA-GI model analysis; assay type: physicochemical
Method in brief: (§3)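 PAMPA, gastrointestinal model. Donor 0.5 mM, diluted from 1 mM DMSO stock in phosphate buffer pH 7.4 (0.025 M). Filter coated with 1% w/v phosphatidylcholine in dodecane; acceptor 50% DMSO in buffer. Incubated 5 or 22 h at room temperature with gentle shaking. Both sides analysed by LC-UV at 254 nm, concentration from peak area. Papp in cm/s and % membrane retention calculated by equations; three plates on different days.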

[5] = target: RNA-directed RNA polymerase (Hepacivirus hominis, UniProt O39930, P495L); assay: Inhibition of RNA-dependent RNA polymerase activity of HCV genotype 1b HC-J4 recombinant N-terminal histidine tagged C-terminal 21 aminoacids truncated NS5B polymerase P495L mutant at thumb site 1 after 1 hr by standard primer dependent elongation assay; design: species or system Hepatitis C virus isolate HC-J4; method in brief: as §1
Sequence of RNA-directed RNA polymerase (Hepacivirus hominis, UniProt O39930, P495L) (O39930 entry or part of it P495L): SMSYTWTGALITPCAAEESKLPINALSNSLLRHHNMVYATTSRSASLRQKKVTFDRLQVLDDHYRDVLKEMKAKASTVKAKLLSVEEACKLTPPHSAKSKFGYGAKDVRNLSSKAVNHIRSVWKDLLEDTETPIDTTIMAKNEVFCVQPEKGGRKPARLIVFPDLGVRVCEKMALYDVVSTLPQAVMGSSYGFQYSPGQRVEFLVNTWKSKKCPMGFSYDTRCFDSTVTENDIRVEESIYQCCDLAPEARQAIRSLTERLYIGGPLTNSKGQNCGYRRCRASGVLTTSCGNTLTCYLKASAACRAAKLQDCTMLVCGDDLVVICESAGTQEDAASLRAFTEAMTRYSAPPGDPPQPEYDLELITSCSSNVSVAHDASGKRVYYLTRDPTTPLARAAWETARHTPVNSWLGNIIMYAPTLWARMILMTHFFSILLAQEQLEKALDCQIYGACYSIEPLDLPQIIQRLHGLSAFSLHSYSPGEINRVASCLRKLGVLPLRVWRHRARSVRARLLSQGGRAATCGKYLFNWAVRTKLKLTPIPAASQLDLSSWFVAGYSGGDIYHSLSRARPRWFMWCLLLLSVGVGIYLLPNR

[6] = test system: Hepatitis C virus isolate HC-J4; assay: Ratio of IC50 for HCV genotype 1b HC-J4 recombinant N-terminal histidine tagged C-terminal 21 aminoacids truncated NS5B polymerase P495L mutant at thumb site 1 to HCV genotype 1b HC-J4 recombinant N-terminal histidine tagged C-terminal 21 aminoacids truncated wild type NS5B polymerase
Method in brief: (§4)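 Fold change is the mutant NS5BCΔ21 IC50 (M414T, M423T or P495L) divided by the wild-type IC50. Both were measured in a primer-dependent elongation assay, from two independent experiments in duplicate.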

Hepatitis C virus [7] = assay: Antiviral activity against HCV genotype 1b I389luc-ubi-neo/NS3-3'/5.1 replicon infected in human Huh5-2 cells assessed as inhibition of virus replication by luciferase assay; assay type: functional, cell-based, Hepacivirus hominis; details: Huh-5-2
[8] = Lipophilicity, log P of the compound by shake flask method; assay type: physicochemical; details: octanol/water
Method in brief: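 Shake flask: compound dissolved in octanol, then 2.5 mL octanol with 2.5 mL water, sealed and agitated, 10 h to equilibrium. Each phase analysed by HPLC (C18, 50% ACN/50% H2O, 0.8 mL/min, UV).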

[9] = Inhibition of RNA-dependent RNA polymerase activity of HCV genotype 1b HC-J4 recombinant N-terminal histidine tagged C-terminal 21 aminoacids truncated NS5B polymerase after 1 hr by standard primer dependent elongation assay; design: species or system Hepatitis C virus isolate HC-J4
Method in brief: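 Recombinant NS5BCΔ21 genotype 1b in a primer-dependent elongation assay. IC50 is the concentration halving enzyme activity in vitro; mean ± SD of two independent experiments in duplicate.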

Hepatitis C virus [10] = assay: Antiviral activity against HCV genotype 1b I389luc-ubi-neo/NS3-3'/5.1 replicon infected in human Huh6 cells assessed as decrease in replicon RNA content by RT-qPCR analysis; assay type: functional, cell-based, Hepacivirus hominis; details: HuH-6
Method in brief: (§5)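 Subgenomic genotype 1b HCV replicon cells: Huh-9-13 (Huh-7 background, no luciferase reporter) and HuH6 (different adaptive mutations). EC50 from decrease in replicon RNA measured by RT-qPCR. Host-cell proliferation and metabolism checked in parallel by MTS assay.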

[11] = test system: Hepatitis C virus isolate HC-J4; assay: Ratio of IC50 for HCV genotype 1b HC-J4 recombinant N-terminal histidine tagged C-terminal 21 aminoacids truncated NS5B polymerase M414T mutant at palm site 1 to HCV genotype 1b HC-J4 recombinant N-terminal histidine tagged C-terminal 21 aminoacids truncated wild type NS5B polymerase; method in brief: as §4
[12] = Metabolic stability of the compound in human liver microsomes assessed as unmodified compound remaining after 60 mins; assay type: ADME; details: read-out: Stability
Method in brief: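 Compound at 50 μM final (DMSO ≤2%) incubated 60 min at 37 °C with human liver microsomal protein (0.2 mg/mL) and an NADPH-generating system in 125 mM phosphate buffer, pH 7.4. Unmodified parent was quantified by LC–MS and reported as percentage remaining.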

[13] = target: RNA-directed RNA polymerase (Hepacivirus hominis, UniProt O39930, M414T); assay: Inhibition of RNA-dependent RNA polymerase activity of HCV genotype 1b HC-J4 recombinant N-terminal histidine tagged C-terminal 21 aminoacids truncated NS5B polymerase M414T mutant at palm site 1 after 1 hr by standard primer dependent elongation assay; design: species or system Hepatitis C virus isolate HC-J4; method in brief: as §1
Sequence of RNA-directed RNA polymerase (Hepacivirus hominis, UniProt O39930, M414T) (O39930 entry or part of it M414T): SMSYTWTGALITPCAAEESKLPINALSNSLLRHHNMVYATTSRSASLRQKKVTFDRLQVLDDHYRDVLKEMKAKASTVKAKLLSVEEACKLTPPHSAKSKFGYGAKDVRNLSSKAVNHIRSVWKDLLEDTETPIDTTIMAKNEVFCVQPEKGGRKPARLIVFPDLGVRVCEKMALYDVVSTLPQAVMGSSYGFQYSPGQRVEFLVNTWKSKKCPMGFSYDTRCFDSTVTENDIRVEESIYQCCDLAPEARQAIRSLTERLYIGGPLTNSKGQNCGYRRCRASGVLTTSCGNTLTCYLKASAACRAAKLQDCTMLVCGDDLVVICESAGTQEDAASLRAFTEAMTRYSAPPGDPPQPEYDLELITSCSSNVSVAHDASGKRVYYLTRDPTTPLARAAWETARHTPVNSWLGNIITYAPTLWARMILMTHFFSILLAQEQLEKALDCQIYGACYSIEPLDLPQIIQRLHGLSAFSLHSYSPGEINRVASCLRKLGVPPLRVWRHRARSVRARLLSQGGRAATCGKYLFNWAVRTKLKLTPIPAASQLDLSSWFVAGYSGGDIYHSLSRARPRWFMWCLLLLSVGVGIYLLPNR

[14] = Cytostatic activity against human Huh-9-13 cells carrying HCV genotype 1b I389luc-ubi-neo/NS3-3'/5.1 replicon assessed as reduction in metabolic activity after 72 hrs by MTS assay; assay type: ADME, cell-based
Method in brief: (§6)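 MTS assay measuring bioreduction to formazan, read as host-cell metabolism/proliferation in subgenomic genotype 1b replicon cells. It was run alongside RT-qPCR-based antiviral testing. Huh-9-13 replicon cells lack the luciferase reporter, carry different adaptive mutations and more HCV RNA than Huh-5-2. HuH6 replicon cells use a different host line from Huh-7 and have distinct adaptive mutations. CC50 is the concentration that halves MTS reduction.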

[15] = Cytostatic activity against human Huh6 cells carrying HCV genotype 1b I389luc-ubi-neo/NS3-3'/5.1 replicon assessed as reduction in metabolic activity after 72 hrs by MTS assay; assay type: ADME, cell-based; method in brief: as §6
[16] = Apparent permeability of the compound assessed as membrane retention after 22 hrs by PAMPA assay; assay type: physicochemical; method in brief: as §3
[17] = Induction of steatosis in human Huh-9-13 cells assessed as intracellular accumulation of neutral lipids at 90 uM by Nile Red staining; assay type: cell-based; method in brief: as §2
[18] = Apparent permeability of the compound assessed as membrane retention after 5 hrs by PAMPA assay; assay type: physicochemical; method in brief: as §3
Hepatitis C virus [19] = assay: Antiviral activity against HCV genotype 1b […] replicon infected in human Huh9-13 cells assessed as decrease in replicon RNA content by RT-qPCR analysis; assay type: functional, cell-based, Hepacivirus hominis; method in brief: as §5
[20] = Selectivity index, ratio of CC50 for human Huh5-2 cells to EC50 for HCV genotype 1b I389luc-ubi-neo/NS3-3'/5.1 replicon infected in human Huh5-2 cells; design: species or system Huh-5-2
[21] = test system: Hepatitis C virus isolate HC-J4; assay: Ratio of IC50 for HCV genotype 1b HC-J4 recombinant N-terminal histidine tagged C-terminal 21 aminoacids truncated NS5B polymerase M423T mutant at thumb site 2 to HCV genotype 1b HC-J4 recombinant N-terminal histidine tagged C-terminal 21 aminoacids truncated wild type NS5B polymerase; method in brief: as §4
[22] = Cytostatic activity against human Huh5-2 cells carrying HCV genotype 1b I389luc-ubi-neo/NS3-3'/5.1 replicon assessed as reduction in metabolic activity after 72 hrs by MTS assay; assay type: ADME, cell-based, Huh-5-2; details: huh-5-2, 72 h
Method in brief: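 Replicon-bearing Huh-5-2 cells run in parallel with the antiviral read-out; CC50 is the concentration halving MTS bioreduction to formazan, taken as the antimetabolic effect on host cells; mean ± SD from at least three dose–response curves.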

[23] = Cytotoxicity against human Huh5-2 cells carrying HCV genotype 1b I389luc-ubi-neo/NS3-3'/5.1 replicon assessed as cell morphological changes after 72 hrs by microscopic analysis; assay type: cell-based; details: huh-5-2, 72 h
Method in brief: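 Huh-5-2 replicon cells examined by microscopy for changes in cell morphology after 72 h of compound treatment.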

[24] = Apparent permeability of the compound after 5 hrs by PAMPA-GI model analysis; assay type: physicochemical; method in brief: as §3
[25] = Induction of phospholipidosis in human Huh-9-13 cells assessed as multilamellar bodies formation at 90 uM by monodansylcadaverine staining; assay type: cell-based; method in brief: as §2

With `CN1c2c(C(=O)Nc3ccc(NS(C)(=O)=O)cc3)nn(-c3cccc(Cl)c3)c2-c2ccccc2S1(=O)=O` the pIC50 [1] was 5.03, the inhibition [2] was > 50% and the Activity [3] was “Toxic”. The Papp [4] was 4.2 ×10⁻⁶ cm/s, the pIC50 [5] was 5.29 and the Ratio IC50 [6] was 1.2. The pEC50 (Hepatitis C virus [7]) was 5.01, the EC90 (Hepatitis C virus [7]) was 41 µM and the logP [8] was 2.11. For the same molecule, the pIC50 [9] was 5.37, the pEC50 (Hepatitis C virus [10]) was 4.85 and the Ratio IC50 [11] was 29.7. For the same molecule, the remaining at 1 h [12] was 99.9%, the pIC50 [13] was 3.89 and the CC50 [14] was > 90 µM. The CC50 at 72 h [15] was > 90 µM, the R% [16] was 3.2% and the Activity [17] was “Toxic”. The R% [18] was 7.3%, the pEC50 (Hepatitis C virus [19]) was 5.12 and the “Ratio CC50/EC50” value [20] was >18. For the same molecule, the Ratio IC50 [21] was 2.2, the CC50 [22] was > 179 µM and the Activity [23] was “Toxic”. For the same molecule, the Papp [24] was 2.3 ×10⁻⁶ cm/s and the Activity [25] was “Non-toxic”.
